According to ChEMBL document CHEMBL1833805, “Histone deacetylase inhibitors from Burkholderia thailandensis” (2011):
Calls of active or inactive are those of the source. The calls are words filed in the database; no cut-off is given here.

Experiments:
UO-31 [1] = assay: Cytotoxicity against human UO31 cells after 6 days by MTT assay; type: functional; conditions: UO-31, 144 h
ACHN [2] = assay: Cytotoxicity against human ACHN cells after 6 days by MTT assay; type: functional; conditions: 144 h
MDA-MB-468 [3] = assay: Cytotoxicity against human MDA-MB-468 cells after 6 days by MTT assay; type: functional; conditions: MDA-MB-468, 144 h
RXF 393 [4] = assay: Cytotoxicity against human RXF393 cells after 6 days by MTT assay; type: functional; conditions: RXF 393, 144 h
COLO 205 [5] = assay: Cytotoxicity against human COLO205 cells after 6 days by MTT assay; type: functional; conditions: COLO 205, 144 h
UACC-257 [6] = assay: Cytotoxicity against human UACC257 cells after 6 days by MTT assay; type: functional; conditions: UACC-257, 144 h
U-251 [7] = assay: Cytotoxicity against human U251 cells after 6 days by MTT assay; type: functional; conditions: U-251, 144 h
MDA-MB-231 [8] = assay: Cytotoxicity against human MDA-MB-231 cells after 6 days by MTT assay; type: functional; conditions: MDA-MB-231, 144 h
A498 [9] = assay: Cytotoxicity against human A498 cells after 6 days by MTT assay; type: functional; conditions: A498, 144 h
SF-295 [10] = assay: Cytotoxicity against human SF295 cells after 6 days by MTT assay; type: functional; conditions: SF-295, 144 h
NCI-H322M [11] = assay: Cytotoxicity against human NCI-H322M cells after 6 days by MTT assay; type: functional; conditions: 144 h
CAKI-1 [12] = assay: Cytotoxicity against human Caki1 cells after 6 days by MTT assay; type: functional; conditions: CAKI-1, 144 h
SN12C [13] = assay: Cytotoxicity against human SN12C cells after 6 days by MTT assay; type: functional; conditions: 144 h
NCI = assay: Cytotoxicity against human NCI60 cells after 6 days by MTT assay; type: functional; conditions: 144 h
UO-31 [14] = assay: Ratio of FK228 TGI to compound TGI for human UO31 cells; type: functional
ACHN [15] = assay: Ratio of FK228 TGI to compound TGI for human ACHN cells; type: functional
MDA-MB-468 [16] = assay: Ratio of FK228 TGI to compound TGI for human MDA-MB-468 cells; type: functional
RXF 393 [17] = assay: Ratio of FK228 TGI to compound TGI for human RXF393 cells; type: functional
COLO 205 [18] = assay: Ratio of FK228 TGI to compound TGI for human COLO205 cells; type: functional
UACC-257 [19] = assay: Ratio of FK228 TGI to compound TGI for human UACC257 cells; type: functional
U-251 [20] = assay: Ratio of FK228 TGI to compound TGI for human U251 cells; type: functional
MDA-MB-231 [21] = assay: Ratio of FK228 TGI to compound TGI for human MDA-MB-231 cells; type: functional
A498 [22] = assay: Ratio of FK228 TGI to compound TGI for human A498 cells; type: functional
SF-295 [23] = assay: Ratio of FK228 TGI to compound TGI for human SF295 cells; type: functional
NCI-H322M [24] = assay: Ratio of FK228 TGI to compound TGI for human NCI-H322M cells; type: functional
CAKI-1 [25] = assay: Ratio of FK228 TGI to compound TGI for human Caki1 cells; type: functional
SN12C [26] = assay: Ratio of FK228 TGI to compound TGI for human SN12C cells; type: functional
RXF 393 [27] = assay: Ratio of FK228 LC50 to compound LC50 for human RXF393 cells; type: functional
COLO 205 [28] = assay: Ratio of FK228 LC50 to compound LC50 for human COLO205 cells; type: functional
U-251 [29] = assay: Ratio of FK228 LC50 to compound LC50 for human U251 cells; type: functional
A498 [30] = assay: Ratio of FK228 LC50 to compound LC50 for human A498 cells; type: functional
[31] = target: Histone deacetylase 1 (Homo sapiens) (UniProt Q13547); assay: Inhibition of human HDAC1 assessed as deacetylated substrate level using RHKKAc as substrate by fluorometric analysis
Summary of the method: (§1)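 Recombinant human HDAC1 or HDAC8 with fluorogenic p53 379–382 peptide RHKKAc as substrate. Compound tested at 10 doses in duplicate, 3-fold serial dilution from 20 µM. Substrate incubated with compound, then the mixture was digested with a developing mixture. Fluorescence read at 360 nm excitation / 460 nm emission, proportional to deacetylated substrate.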

[32] = target: Histone deacetylase 8 (Homo sapiens) (UniProt Q9BY41); assay: Inhibition of human HDAC8 assessed as deacetylated substrate level using RHKKAc as substrate by fluorometric analysis; summary of the method: as §1
[33] = target: Histone deacetylase 4 (Homo sapiens) (UniProt P56524); assay: Inhibition of human HDAC4 assessed as deacetylated substrate level using RHKAcKAc as substrate by fluorometric analysis
Summary of the method: as §1, with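 “HDAC4” for “HDAC1 or HDAC8”, “RHKAcKAc” for “RHKKAc”, “Two steps: incubation” for “Substrate incubated”, “substrate,” for “compound,”, “digestion” for “the mixture was digested”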

MDA-MB-231 [34] = assay: Antitumor activity against human MDA-MB-231 cells implanted subcutaneously in mouse assessed as inhibition of tumor cell growth at 1.6 to 2.4 mg/kg, ip administered on day 1 to 4 measured on day 5 by hollow fiber assay; type: functional
Summary of the method: (§2)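 Human tumour cell lines from a standard 12-line panel encapsulated in polyvinylidene fluoride hollow fibres (500,000 Da exclusion), implanted intraperitoneally or subcutaneously in mice; drug given IP at 2.4 and 1.6 mg/kg/dose on days 1–4; fibres retrieved and viable cell mass determined day 5; T/C versus vehicle-only injected controls.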

SF-295 [35] = assay: Antitumor activity against human SF295 cells implanted subcutaneously in mouse assessed as inhibition of tumor cell growth at 1.6 to 2.4 mg/kg, ip administered on day 1 to 4 measured on day 5 by hollow fiber assay; type: functional; summary of the method: as §2
U-251 [36] = assay: Antitumor activity against human U251 cells implanted subcutaneously in mouse assessed as inhibition of tumor cell growth at 1.6 to 2.4 mg/kg, ip administered on day 1 to 4 measured on day 5 by hollow fiber assay; type: functional; summary of the method: as §2
COLO 205 [37] = assay: Antitumor activity against human COLO205 cells implanted subcutaneously in mouse assessed as inhibition of tumor cell growth at 1.6 to 2.4 mg/kg, ip administered on day 1 to 4 measured on day 5 by hollow fiber assay; type: functional; summary of the method: as §2
SW-620 = assay: Antitumor activity against human SW620 cells implanted subcutaneously in mouse assessed as inhibition of tumor cell growth at 1.6 to 2.4 mg/kg, ip administered on day 1 to 4 measured on day 5 by hollow fiber assay; type: functional; summary of the method: as §2
LOX IMVI = assay: Antitumor activity against human LOXIMVI cells implanted subcutaneously in mouse assessed as inhibition of tumor cell growth at 1.6 to 2.4 mg/kg, ip administered on day 1 to 4 measured on day 5 by hollow fiber assay; type: functional; summary of the method: as §2
MDA-MB-435 = assay: Antitumor activity against human MDA-MB-435 cells implanted subcutaneously in mouse assessed as inhibition of tumor cell growth at 1.6 to 2.4 mg/kg, ip administered on day 1 to 4 measured on day 5 by hollow fiber assay; type: functional; summary of the method: as §2
UACC-62 = assay: Antitumor activity against human UACC62 cells implanted subcutaneously in mouse assessed as inhibition of tumor cell growth at 1.6 to 2.4 mg/kg, ip administered on day 1 to 4 measured on day 5 by hollow fiber assay; type: functional; summary of the method: as §2
NCI-H23 = assay: Antitumor activity against human NCI-H23 cells implanted subcutaneously in mouse assessed as inhibition of tumor cell growth at 1.6 to 2.4 mg/kg, ip administered on day 1 to 4 measured on day 5 by hollow fiber assay; type: functional; summary of the method: as §2
NCI-H522 = assay: Antitumor activity against human NCI-H522 cells implanted subcutaneously in mouse assessed as inhibition of tumor cell growth at 1.6 to 2.4 mg/kg, ip administered on day 1 to 4 measured on day 5 by hollow fiber assay; type: functional; summary of the method: as §2
[38] = Antitumor activity against human […] cells implanted subcutaneously in mouse assessed as inhibition of tumor cell growth at 1.6 to 2.4 mg/kg, ip administered on day 1 to 4 measured on day 5 by hollow fiber assay; type: functional; summary of the method: as §2
OVCAR-5 = assay: Antitumor activity against human OVCAR5 cells implanted subcutaneously in mouse assessed as inhibition of tumor cell growth at 1.6 to 2.4 mg/kg, ip administered on day 1 to 4 measured on day 5 by hollow fiber assay; type: functional; summary of the method: as §2
[39] = read-out: LC50 (the source's name)

Histone deacetylase 8 (Homo sapiens), sequence (Q9BY41 whole entry): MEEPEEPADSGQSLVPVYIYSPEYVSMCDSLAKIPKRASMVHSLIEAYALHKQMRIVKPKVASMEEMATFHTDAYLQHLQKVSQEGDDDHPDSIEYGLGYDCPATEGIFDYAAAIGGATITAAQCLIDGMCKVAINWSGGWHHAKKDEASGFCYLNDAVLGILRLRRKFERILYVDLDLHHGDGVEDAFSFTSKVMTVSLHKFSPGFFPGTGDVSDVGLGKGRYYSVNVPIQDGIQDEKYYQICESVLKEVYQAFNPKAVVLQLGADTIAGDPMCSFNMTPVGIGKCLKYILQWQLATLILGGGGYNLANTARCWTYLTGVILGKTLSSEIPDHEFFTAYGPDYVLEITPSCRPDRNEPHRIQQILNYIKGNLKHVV
Histone deacetylase 4 (Homo sapiens), sequence (P56524 whole entry): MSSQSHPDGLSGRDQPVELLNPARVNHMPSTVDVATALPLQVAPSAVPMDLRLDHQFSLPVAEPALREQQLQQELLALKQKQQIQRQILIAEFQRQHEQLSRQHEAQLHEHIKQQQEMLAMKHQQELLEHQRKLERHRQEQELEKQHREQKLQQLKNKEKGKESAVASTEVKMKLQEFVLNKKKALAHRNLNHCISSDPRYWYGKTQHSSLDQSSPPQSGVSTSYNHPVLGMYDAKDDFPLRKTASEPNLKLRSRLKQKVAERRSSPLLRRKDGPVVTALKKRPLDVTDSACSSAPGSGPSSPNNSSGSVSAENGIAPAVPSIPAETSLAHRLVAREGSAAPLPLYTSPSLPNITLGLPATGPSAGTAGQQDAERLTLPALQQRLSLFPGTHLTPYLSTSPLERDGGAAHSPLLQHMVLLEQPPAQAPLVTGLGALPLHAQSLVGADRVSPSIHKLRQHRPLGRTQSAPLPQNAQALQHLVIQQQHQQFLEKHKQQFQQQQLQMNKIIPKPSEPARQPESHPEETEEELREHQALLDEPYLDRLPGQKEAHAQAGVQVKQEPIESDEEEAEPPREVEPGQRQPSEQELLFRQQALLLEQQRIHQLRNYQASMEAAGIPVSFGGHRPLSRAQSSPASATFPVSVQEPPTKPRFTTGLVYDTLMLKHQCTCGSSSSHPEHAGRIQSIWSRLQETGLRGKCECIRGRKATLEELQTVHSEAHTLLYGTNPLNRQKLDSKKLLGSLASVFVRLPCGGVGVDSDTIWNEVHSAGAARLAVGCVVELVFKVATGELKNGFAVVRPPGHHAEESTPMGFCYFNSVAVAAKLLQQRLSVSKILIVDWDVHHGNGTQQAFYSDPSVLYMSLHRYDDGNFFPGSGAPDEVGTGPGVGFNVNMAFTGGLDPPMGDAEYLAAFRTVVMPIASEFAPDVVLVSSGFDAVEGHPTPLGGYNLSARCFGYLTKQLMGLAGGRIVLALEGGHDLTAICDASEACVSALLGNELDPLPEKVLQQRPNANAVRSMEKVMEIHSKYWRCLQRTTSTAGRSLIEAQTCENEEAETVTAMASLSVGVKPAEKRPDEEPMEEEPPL
Histone deacetylase 1 (Homo sapiens), sequence (Q13547 whole entry): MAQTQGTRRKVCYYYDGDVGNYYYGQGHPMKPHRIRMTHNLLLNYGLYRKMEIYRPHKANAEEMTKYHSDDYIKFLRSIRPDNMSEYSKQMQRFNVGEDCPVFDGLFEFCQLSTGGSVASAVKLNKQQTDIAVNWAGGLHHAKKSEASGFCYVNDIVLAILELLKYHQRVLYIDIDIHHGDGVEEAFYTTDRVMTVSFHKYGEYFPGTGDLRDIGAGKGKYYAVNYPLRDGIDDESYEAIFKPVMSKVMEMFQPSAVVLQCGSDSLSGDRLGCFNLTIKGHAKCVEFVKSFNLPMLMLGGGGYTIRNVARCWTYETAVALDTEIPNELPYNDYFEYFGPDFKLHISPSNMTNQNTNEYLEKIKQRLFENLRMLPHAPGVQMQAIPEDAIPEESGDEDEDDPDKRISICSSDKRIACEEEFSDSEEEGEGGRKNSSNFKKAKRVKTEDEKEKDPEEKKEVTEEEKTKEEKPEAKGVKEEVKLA

Q: With `CC[C@H](C)[C@H]1NC(=O)[C@H]2CSSCC/C=C/[C@H](CC(=O)N[C@H](CC[S+](C)[O-])C(=O)N2)OC(=O)C[C@@H]1O` (stereo partly specified) [SPIRUCHOSTATIN C] as the compound, how does the TGI (UO-31 [1]) read?
A: Its TGI is 320 nM.

Q: What about the TGI (ACHN [2]) of the same compound?
A: Its TGI is 180 nM.

Q: And the TGI (MDA-MB-468 [3])?
A: Its TGI is 23 nM.

Q: And the TGI (RXF 393 [4])?
A: The TGI was 16 nM.

Q: What about the CC50 (RXF 393 [4]; [39]) of the same compound?
A: The CC50 was 170 nM.

Q: And the TGI (COLO 205 [5])?
A: The TGI was 8 nM.

Q: And the CC50 (COLO 205 [5]; [39])?
A: Its CC50 is 15 nM.

Q: What about the TGI (UACC-257 [6]) of the same compound?
A: The TGI was 33 nM.

Q: What about the TGI (U-251 [7]) of the same compound?
A: Its TGI is 12 nM.

Q: And the CC50 (U-251 [7]; [39])?
A: The CC50 was 37 nM.

Q: And the TGI (MDA-MB-231 [8])?
A: The TGI was 150 nM.

Q: And the TGI (A498 [9])?
A: Its TGI is 12 nM.

Q: What about the CC50 (A498 [9]; [39]) of the same compound?
A: The CC50 was 55 nM.

Q: What about the TGI (SF-295 [10]) of the same compound?
A: The TGI was 110 nM.

Q: What about the TGI (NCI-H322M [11]) of the same compound?
A: The TGI was 100 nM.

Q: What about the TGI (CAKI-1 [12]) of the same compound?
A: The TGI was 880 nM.

Q: What about the TGI (SN12C [13]) of the same compound?
A: The TGI was 160 nM.

Q: And the TGI (NCI)?
A: Its TGI is 830 nM.

Q: What about the CC50 (NCI; [39]) of the same compound?
A: The CC50 was 7700 nM.

Q: And the Ratio (UO-31 [14])?
A: The Ratio was 4.9.

Q: And the Ratio (ACHN [15])?
A: Its Ratio is 4.

Q: And the Ratio (MDA-MB-468 [16])?
A: Its Ratio is 3.9.

Q: And the Ratio (RXF 393 [17])?
A: The Ratio was 3.8.

Q: And the Ratio (COLO 205 [18])?
A: The Ratio was 3.8.

Q: And the Ratio (UACC-257 [19])?
A: Its Ratio is 2.9.

Q: What about the Ratio (U-251 [20]) of the same compound?
A: Its Ratio is 2.7.

Q: And the Ratio (MDA-MB-231 [21])?
A: Its Ratio is 2.4.

Q: What about the Ratio (A498 [22]) of the same compound?
A: Its Ratio is 2.4.

Q: What about the Ratio (SF-295 [23]) of the same compound?
A: The Ratio was 2.3.

Q: And the Ratio (NCI-H322M [24])?
A: The Ratio was 2.3.

Q: And the Ratio (CAKI-1 [25])?
A: Its Ratio is 2.1.

Q: What about the Ratio (SN12C [26]) of the same compound?
A: Its Ratio is 2.1.

Q: What about the Ratio (RXF 393 [27]) of the same compound?
A: The Ratio was 1.8.

Q: What about the Ratio (COLO 205 [28]) of the same compound?
A: Its Ratio is 6.

Q: And the Ratio (U-251 [29])?
A: The Ratio was 3.6.

Q: And the Ratio (A498 [30])?
A: The Ratio was 3.6.

Q: What about the inhibition [31] of the same compound?
A: Its inhibition is “Active”.

Q: What about the inhibition [32] of the same compound?
A: Its inhibition is “Active”.

Q: And the inhibition [33]?
A: Its inhibition is “Active”.

Q: What about the T/C (MDA-MB-231 [34]) of the same compound?
A: The T/C was >50%.

Q: And the T/C (SF-295 [35])?
A: Its T/C is >50%.

Q: What about the T/C (U-251 [36]) of the same compound?
A: Its T/C is >50%.

Q: What about the T/C (COLO 205 [37]) of the same compound?
A: Its T/C is >50%.

Q: What about the T/C (SW-620) of the same compound?
A: Its T/C is >50%.

Q: What about the T/C (LOX IMVI) of the same compound?
A: Its T/C is >50%.

Q: And the T/C (MDA-MB-435)?
A: Its T/C is >50%.

Q: What about the T/C (UACC-62) of the same compound?
A: The T/C was >50%.

Q: And the T/C (NCI-H23)?
A: Its T/C is >50%.

Q: What about the T/C (NCI-H522) of the same compound?
A: The T/C was >50%.

Q: What about the T/C [38] of the same compound?
A: Its T/C is >50%.

Q: And the T/C (OVCAR-5)?
A: The T/C was >50%.
